Screening results (PubChem)
This is one part of a sample in which hits are shown more often than they occur.
A1 inh – inhibitors of the anti-apoptotic protein A1, read as caspase activation; MEF A1-2A-BIM cells, Caspase-Glo 3/7 luminescence, 3 h; percent of clofoctol response, vehicle zero; caspase activation, % (test concentration not listed); 330,000 compounds, 0.066% hits; AID 2462;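 active = over half of replicate activation scores above 10%, or exactly half above 10 with the replicate mean above 10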
CHOP UPR activ – activators of apoptotic arm of unfolded protein response (CHOP); CHO-CHOP luciferase reporter, UPR activation, luminescence; percent of tunicamycin response over DMSO baseline; activation, % at 10 µM; 330,000 compounds, 0.34% hits; AID 449763;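 active = at 10 µM dose, activation of 40% or more, normalized to positive control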
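Test system: CHO-CHOP cells, stable luciferase reporter of PERK-eIF2a-CHOP signalling | Quantity: 500 CHO-CHOP cells per well | Buffer or medium: F12 plus 10% serum | Compound dosing: 10 µM single point, 0.5% DMSO | Schedule: 6 h compound treatment, 37 °C | Signal: Luciferase luminescence | Control set: Tunicamycin high control, DMSO low control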
CHOP inhibitor – CHOP inhibition in unfolded protein response; inhibition, % at 10 µM; 220,000 compounds, 3.8% hits; CHO-K1 CHOP-promoter luciferase, tunicamycin-induced, 15-18 h;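 active = compounds that reduced the stress-induced luciferase reporter signal by more than about 70% of percent inhibition, limit read from the data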
XBP1 UPR activ – adaptive UPR (XBP1) activation | CHO-XBP1 luciferase reporter, IRE1-XBP1 UPR activation, luminescence; percent of tunicamycin response, DMSO as zero | 330,000 compounds, 0.33% hits | activation, % at 20 µM;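 active = versus positive control, 20 µM dose yields 30% or more activation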
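assay system = CHO-XBP1 luciferase reporter cells | amount = 1000 cells/well | buffer or medium = F12 plus 10% FBS | compound dosing = single point, 20 µM final compound, 1% DMSO | incubation = 16-18 h cell attachment at 37 °C, then 6 h compound exposure | detection = Steady-Glo luminescence read | controls = tunicamycin 10 µg/mL and vehicle-only wells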
CHOP inh conf – confirmation of CHOP induction inhibitors; shares compounds with CHOP inhibitor; CHO-CHOP promoter luciferase reporter, tunicamycin-induced, luminescence; inhibition, % at 10 µM; 2,100 compounds, 45% hits;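 active = mean of three repeat readings of reporter signal inhibition above a set limit, cut at about 70% in these data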
Numbers stand for hits.

Results for OC(CNCCc1ccc(C(F)(F)F)cc1)COc1cccc2ccccc12 (configuration not stated) ?
A1 inh: inactive; CHOP UPR activ: inactive; CHOP inhibitor: 108; XBP1 UPR activ: inactive; CHOP inh conf: 134

Results for O=C(Nc1ccccc1N1CCCC1)c1ccccc1Cl ?
A1 inh: inactive; CHOP UPR activ: inactive; XBP1 UPR activ: inactive

What do the screens show for `CCCOc1ccc(C(=O)C(CN2CCCC2)c2ccccc2)cc1` (configuration not stated)?
A1 inh: inactive; CHOP inhibitor: inactive

Results for Cc1cc(=O)[nH]c(N=N/C(=N/Nc2ccccc2C)c2ccccc2)n1 ?
A1 inh: inactive; CHOP UPR activ: inactive; CHOP inhibitor: 103; XBP1 UPR activ: inactive; CHOP inh conf: inactive

What do the screens show for `Cc1nn(-c2ccccc2)c(/N=C/c2ccc(O)cc2)c1-c1ccccc1`?
A1 inh: inactive; CHOP UPR activ: inactive; CHOP inhibitor: 104; XBP1 UPR activ: inactive; CHOP inh conf: inactive

What do the screens show for `CCn1cc(Br)c(C(=O)NC(C)c2ccccc2)n1` (configuration not stated)?
A1 inh: inactive; CHOP UPR activ: inactive; CHOP inhibitor: inactive; XBP1 UPR activ: inactive

Results for CCCCCCCOC(=O)c1nc(Cl)c(Cl)c(N)c1Cl ?
A1 inh: inactive; CHOP UPR activ: inactive; CHOP inhibitor: 99; XBP1 UPR activ: inactive; CHOP inh conf: inactive

Results for O=c1[nH]c(SCc2nc3ccccc3n2Cc2ccccc2)nc2ccccc12 ?
A1 inh: inactive; CHOP UPR activ: inactive; CHOP inhibitor: inactive; XBP1 UPR activ: inactive

Results for Fc1c(F)c(C(F)(F)F)c(F)c(F)c1N/N=C\c1cccs1 ?
A1 inh: inactive; CHOP UPR activ: inactive; CHOP inhibitor: 101; XBP1 UPR activ: inactive; CHOP inh conf: 89

How did Cc1cccc(N2CCN(C3=NC(=O)/C(=C\c4cn[nH]c4-c4ccccc4)S3)CC2)c1 do in these assays?
A1 inh: inactive; CHOP UPR activ: inactive; CHOP inhibitor: 102; XBP1 UPR activ: inactive; CHOP inh conf: inactive

Results for Cc1ccc(-c2nc3ccccc3s2)cc1NC(=O)c1cc(-n2cnnc2)ccc1Cl ?
A1 inh: inactive; CHOP UPR activ: inactive; CHOP inhibitor: 100; XBP1 UPR activ: inactive; CHOP inh conf: inactive

What do the screens show for `COc1ccc(NC(=O)NCCCN2CCN(c3ccccc3F)CC2)cc1`?
A1 inh: inactive; CHOP UPR activ: inactive; CHOP inhibitor: inactive; XBP1 UPR activ: inactive

Results for Cc1ccccc1OCc1nc(-c2ccc(NC(=O)c3ccco3)cc2)no1 ?
A1 inh: inactive; CHOP UPR activ: inactive; CHOP inhibitor: inactive; XBP1 UPR activ: inactive

Results for Cn1c(N/N=C/c2cccs2)cc(=O)n(C)c1=O ?
A1 inh: inactive; CHOP UPR activ: inactive; CHOP inhibitor: inactive; XBP1 UPR activ: inactive

What do the screens show for `NC(=O)CC(NC(=O)Cc1ccc(Cl)cc1)c1ccc(NCC2CC2)c([N+](=O)[O-])c1` (configuration not stated)?
A1 inh: inactive; CHOP UPR activ: inactive; CHOP inhibitor: inactive; XBP1 UPR activ: inactive

How did COc1ccccc1CNC(=O)C(=O)Nc1ccc(C(=O)N2CCC(C)CC2)cc1 do in these assays?
A1 inh: inactive; CHOP UPR activ: inactive; XBP1 UPR activ: inactive

Results for CN1CCN(C2=C(Cl)C(=O)N(C3CCCCC3)C2=O)CC1 ?
A1 inh: inactive; CHOP UPR activ: inactive; CHOP inhibitor: inactive; XBP1 UPR activ: inactive

How did COCCn1c(=NC(=O)/C=C/c2ccccc2)sc2cc(NC(C)=O)ccc21 do in these assays?
A1 inh: inactive; CHOP UPR activ: inactive; CHOP inhibitor: 100; XBP1 UPR activ: inactive; CHOP inh conf: inactive

How did CN1CCN(C2=C(Cl)C(=O)C(c3cnc(N4CCCCC4)s3)=C(Cl)C2=O)CC1 do in these assays?
A1 inh: inactive; CHOP UPR activ: inactive; CHOP inhibitor: 100; XBP1 UPR activ: inactive; CHOP inh conf: inactive

How did CC1Cc2ccccc2N1C(=O)CCS(=O)(=O)c1cccs1 (configuration not stated) do in these assays?
A1 inh: inactive; CHOP UPR activ: inactive; CHOP inhibitor: inactive; XBP1 UPR activ: inactive

Results for CCCc1ccc(Oc2cn[nH]c2-c2ccc(O)c(C)c2O)cc1 ?
A1 inh: inactive; CHOP UPR activ: inactive; CHOP inhibitor: 105; XBP1 UPR activ: inactive; CHOP inh conf: inactive

How did CCCc1nc(SCC(=O)N2CCc3ccccc3C2)c2ccccc2n1 do in these assays?
A1 inh: inactive; CHOP UPR activ: inactive; CHOP inhibitor: inactive; XBP1 UPR activ: inactive

Results for CCN1CCN(c2cc(C)c3cc(NC(=S)N4CCN(c5ccc(F)cc5)CC4)ccc3n2)CC1 ?
A1 inh: inactive; CHOP UPR activ: inactive; CHOP inhibitor: 106; XBP1 UPR activ: inactive; CHOP inh conf: inactive

Results for O=C(O)c1cc(S(=O)(=O)NCC2COc3ccccc3O2)ccc1Cl (configuration not stated) ?
A1 inh: inactive; CHOP UPR activ: inactive; XBP1 UPR activ: inactive

Results for NC(=S)n1[nH]c(-c2ccc([N+](=O)[O-])cc2)c(N=Nc2cccc([N+](=O)[O-])c2)c1=O ?
CHOP inhibitor: 102; CHOP inh conf: 98

Results for CC(CNc1ccccc1O)C(=O)O (configuration not stated) ?
A1 inh: inactive; CHOP UPR activ: inactive; CHOP inhibitor: inactive; XBP1 UPR activ: inactive

What do the screens show for `CCOC(=O)C1(CCc2ccccc2)CCN(C(=O)Cc2nonc2C)CC1`?
A1 inh: inactive; CHOP UPR activ: inactive; CHOP inhibitor: 103; XBP1 UPR activ: inactive; CHOP inh conf: inactive

What do the screens show for `Cc1ccc(-n2nc(C)c3c2OC(N)=C(C#N)C3c2ccccc2F)cc1` (configuration not stated)?
A1 inh: inactive; CHOP UPR activ: inactive; CHOP inhibitor: 96; XBP1 UPR activ: inactive; CHOP inh conf: inactive

What do the screens show for `COc1cc(NS(=O)(=O)c2ccc(NC(=S)NC(=O)c3ccc(F)c(F)c3)cc2)nc(OC)n1`?
A1 inh: inactive; CHOP UPR activ: inactive; XBP1 UPR activ: inactive

What do the screens show for `Cc1ccc(S(=O)(=O)N/N=C\c2cn(-c3ccccc3)nc2-c2ccccc2)cc1`?
A1 inh: inactive; CHOP UPR activ: inactive; CHOP inhibitor: 97; XBP1 UPR activ: inactive; CHOP inh conf: inactive

Results for CC(C(Sc1ccccc1N)c1ccccc1)[N+](=O)[O-] (configuration not stated) ?
A1 inh: inactive; CHOP UPR activ: inactive; CHOP inhibitor: 106; XBP1 UPR activ: inactive; CHOP inh conf: inactive

How did CC(=O)OCCCNc1cc(Sc2ccc(Cl)cc2)c2nonc2c1[N+](=O)[O-] do in these assays?
A1 inh: inactive; CHOP inhibitor: 109; CHOP inh conf: 114

How did O=C(NCc1ccccc1Cl)C1CCC(CNc2nc(=S)[nH]c3ccccc23)CC1 (configuration not stated) do in these assays?
A1 inh: inactive; CHOP UPR activ: inactive; CHOP inhibitor: 98; XBP1 UPR activ: inactive; CHOP inh conf: inactive

What do the screens show for `CCc1c(O)c(/C(C)=N\O)c(=O)n(-c2ccccc2)c1-c1ccccc1`?
A1 inh: inactive; CHOP UPR activ: inactive; CHOP inhibitor: inactive; XBP1 UPR activ: inactive

How did COc1c(C(=O)Nc2ccc3[nH]c(=O)[nH]c3c2)cc2ccccc2c1Br do in these assays?
A1 inh: inactive; CHOP UPR activ: inactive; CHOP inhibitor: 100; XBP1 UPR activ: inactive; CHOP inh conf: inactive
